Bioassay records from PubChem.
This is a sample that favours compounds with a hit; in the whole collection about 0.83% have one here.
TRPN1 ag: zebrafish TRPN1 channel agonists, primary screen, cell-based, HEK293, calcium fluorescence; HEK293 zebrafish TRPN1-YFP, Fluo-8 calcium fluorescence; 100% = response to 87 µM carbachol; AID 1424, 2008; activation, % at 3 µM; transient receptor potential cation channel N1 (TRPN1/NompC), Danio rerio; hit rate 0.18% among 220,000;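 active means activation above its plate's cutoff, the mean activation of test wells on that plate plus 3 SD, cut at about 19% in these data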;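 further: 0% = DMSO alone and 100% = 87 µM carbachol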
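Material: zebrafish TRPN1-YFP in HEK293 cells; Doses: single test compound dose, 3 µM nominal, 0.3% DMSO; Timing: dye loading 1 h at 37 °C, then 30 min room temperature; Technique: intracellular calcium fluorescence with Fluo-8; Benchmarks: high carbachol 87 µM, low DMSO alone.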
V1aR counter: agonists of human V1a receptor, primary screen, counter-screen for OXTR agonist project, fluorescence, CHO-V1R cells. Vasopressin V1a receptor (Homo sapiens), P37288. Fluo-8 calcium fluorescence, agonist mode; 0% DMSO, 100% 3 nM vasopressin. activation, % at 3 µM. hit rate 0.25% among 320,000. AID 2797, 2010;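 active means activation above the mean activation of all tested compounds plus 3 SD, per screening run, cut at about 20% in these data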;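 further: signal is peak over basal fluorescence ratio across a 100 second FLIPR read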
Target sequence (P37288 whole entry, looked up): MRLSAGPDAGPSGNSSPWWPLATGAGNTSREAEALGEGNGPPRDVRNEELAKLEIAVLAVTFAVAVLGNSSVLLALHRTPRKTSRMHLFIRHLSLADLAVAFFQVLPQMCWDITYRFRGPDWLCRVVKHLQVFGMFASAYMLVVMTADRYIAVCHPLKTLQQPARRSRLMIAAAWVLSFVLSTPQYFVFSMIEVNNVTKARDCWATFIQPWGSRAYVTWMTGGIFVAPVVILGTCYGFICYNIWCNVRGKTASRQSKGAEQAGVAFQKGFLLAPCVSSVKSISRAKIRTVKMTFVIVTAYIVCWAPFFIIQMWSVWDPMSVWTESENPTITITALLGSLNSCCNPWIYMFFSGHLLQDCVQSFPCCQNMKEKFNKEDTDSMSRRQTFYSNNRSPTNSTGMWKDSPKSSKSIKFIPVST
CRFR2-BP ag: agonists of CRF-BP/CRF-R2 complex, primary screen, cell-based, HEK293, calcium dye fluorescence, uHTS. CRF-binding protein / CRF receptor 2 complex (human). calcium dye fluorescence (FLIPR); percent of saturating CRF peptide response. activation, % at 13.2 µM. hit rate 0.46% among 350,000;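 active means activation of at least 50%, plus an integration ratio under a set limit after plate pattern correction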;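 further: plate controls were neutral control wells without compound for no effect and CRF at EC100 for full effect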
OXTR ag: human OXTR agonists, primary screen, fluorescence, CHO-OTR cells, Fluo-8 calcium; Oxytocin receptor (Homo sapiens), P30559; Fluo-8 calcium fluorescence; normalized: DMSO 0%, oxytocin 100%; activation, % at 3 µM; hit rate 0.32% among 320,000; AID 2435, 2010;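 active means activation above the mean of all tested compounds plus 3 SD, cutoff set per screening run, cut at about 20% in these data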;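 further: peak over basal fluorescence ratio from a 100 s FLIPR kinetic read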
TRPML3 agonist: human TRPML3 channel agonists, primary screen, cell-based, HEK293 TRPML3-YFP, Fluo-8 calcium fluorescence, 3 µM; Mucolipin-3 (Homo sapiens), Q8TDD5; 100% = the carbachol control signal; activation, % at 3 µM; hit rate 0.29% among 220,000;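 active means activation above its plate's cutoff, the mean activation of the plate's test wells plus 3 SD, cut at about 12% in these data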;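 further: 0% = DMSO only wells and 100% = carbachol wells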
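Test system: HEK293 cells stably carrying human TRPML3-YFP; Doses: single dose, 3 µM final nominal compound, 0.3% DMSO final; Schedule: dye loading 1 h 37 °C then 30 min ambient, 125 s read; Technique: Fluo-8 calcium fluorescence; Benchmarks: high control carbachol 87 µM, low control DMSO.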
OXTR potentiator: human OXTR potentiators, primary screen, fluorescence, CHO-OTR cells, Fluo-8 calcium; Oxytocin receptor (Homo sapiens), P30559; activation, % at 3 µM; hit rate 0.061% among 320,000; Fluo-8 calcium fluorescence, potentiator mode; 0% = oxytocin EC15, 100% = EC100;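 active means activation above that plate's cutoff, the mean activation of tested compounds plus 3 SD, cut at about 6.6% in these data, passing the limit was not always enough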;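 further: 100% uses oxytocin at 75 nM as the full agonist control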
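Replication – single well per compound, singlicate · Assay system – CHO cell line stably expressing human OTR · Timing – 6 min pre-incubation, 100 s read · Measure – normalized max/min fluorescence ratio, % activation · Doses – 3.0 µM, one dose · Detection – Fluo-8 calcium dye fluorescence · Probe or stimulus – oxytocin near EC15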
OXTR ag confirm: human OXTR agonists, confirmation, fluorescence, CHO-OTR cells, triplicate. activation, % at 3 µM. Fluo-8 calcium fluorescence, agonist. AID 434963, 2010. shares compounds with OXTR ag. hit rate 20% among 390;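 active means mean activation above about 20% derived from the earlier single-dose screen, limit read from the data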;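 further: peak over minimum fluorescence ratio per well during a 100 second FLIPR read; 0% = DMSO alone and 100% = oxytocin high control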
V1R ag counter 3x: V1a receptor agonists, calcium signal, counter-screen for OXTR agonist project, triplicate, fluorescence, CHO-V1R cells. shares compounds with OXTR ag. Fluo-8 calcium fluorescence. activation, % at 3 µM. hit rate 10% among 390. AID 434991, 2010;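 active means mean activation over triplicate exceeds the hit threshold set in the earlier primary screen, cut at about 20% in these data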;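 further: peak over basal fluorescence ratio within a 100 second read; 0% = DMSO alone and 100% = 3 nM vasopressin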
* hit, by the source's call; ! = not confirmed by another sample.

`Cc1cc(C)c2nc(N(CCCN(C)C)C(=O)c3ccc4c(c3)OCCO4)sc2c1` gave V1aR counter 4, CRFR2-BP ag 7, OXTR ag 20*, OXTR potentiator -17, OXTR ag confirm 6 and V1R ag counter 3x 4.
CC(=O)C1=C(c2ccccc2)NC(=S)NC1c1cc(Cl)c(OC(C)C)c(Cl)c1 (configuration not stated) was read as TRPN1 ag 15, V1aR counter 16, CRFR2-BP ag 19, OXTR ag 20*, TRPML3 agonist 4, OXTR potentiator -8, OXTR ag confirm 17 and V1R ag counter 3x 15.
For CN(C)CCCOc1ccc(C(C)(C)c2ccccc2)cc1 the results were TRPN1 ag 0, V1aR counter 10, CRFR2-BP ag -2, OXTR ag 20*, TRPML3 agonist 1, OXTR potentiator -13, OXTR ag confirm 7 and V1R ag counter 3x 1.
`N#CCN(C(=O)CSc1nnc(C2CC2)n1C1CC1)c1ccccc1` gave CRFR2-BP ag 4.
Screening CCn1c(/C=C/N(C(C)=O)c2ccccc2)[n+](CC)c2ccc(Cl)cc21 returned TRPN1 ag 3, V1aR counter 1, CRFR2-BP ag 1, OXTR ag 1, TRPML3 agonist 0 and OXTR potentiator -5.
For CN(C(=O)c1cccc(NC(=O)Cc2ccc(NC(=O)C3CCCN(C(=O)C4CCCC4)C3)cc2)c1)C1CC1 (configuration not stated) the results were CRFR2-BP ag 1.
`CC(C)N(CCNCC(O)COc1ccc(C(C)(C)c2ccccc2)cc1)C(C)C` (configuration not stated) gave TRPN1 ag 3, V1aR counter 16, CRFR2-BP ag 5, OXTR ag 23*, TRPML3 agonist -1, OXTR potentiator -24, OXTR ag confirm 10 and V1R ag counter 3x 4.
`CC(C)(C)OC(=O)N1CCC(c2c(C(=O)NCC3CCN(C4CCCC4)C3)cnn2-c2ccc(F)cc2)CC1` (configuration not stated) gave V1aR counter 0, CRFR2-BP ag 3, OXTR ag -1 and OXTR potentiator -2.
Cc1[nH]n(-c2ccccc2)c(=O)c1C(c1cccc([N+](=O)[O-])c1)c1c(C)[nH]n(-c2ccccc2)c1=O was read as TRPN1 ag 2, V1aR counter 10, CRFR2-BP ag 0, OXTR ag 24*, TRPML3 agonist 1, OXTR potentiator -12, OXTR ag confirm 8 and V1R ag counter 3x 8.
`O=C(Cn1c(C(=O)OCCO)cc2ccccc21)c1ccccc1` gave V1aR counter 0, CRFR2-BP ag 4, OXTR ag 0 and OXTR potentiator -14.
Screening Cc1nn(-c2ccccc2)nc1C(=O)OCC(=O)N1CCC(C)CC1 returned V1aR counter 0, CRFR2-BP ag 0, OXTR ag -2 and OXTR potentiator -3.
C/C=C/c1ccc(OCC(O)CN(C)Cc2ccc(SC)cc2)c(OC)c1 (configuration not stated) was read as V1aR counter 3, CRFR2-BP ag -1, OXTR ag 7 and OXTR potentiator -12.
Screening O=C(/C=C/c1ccc2c(c1)S(=O)(=O)N(Cc1ccccc1)[C@H]2CC(=O)N1CCOCC1)N1CCOCC1 returned V1aR counter -1, CRFR2-BP ag 0, OXTR ag 4 and OXTR potentiator -3.
`O=C(Nc1ncc([N+](=O)[O-])s1)c1cccs1` gave V1aR counter 12, CRFR2-BP ag 33, OXTR ag 21*!, OXTR potentiator -22, OXTR ag confirm 10 and V1R ag counter 3x 11.
`CCOc1ccc(S(=O)(=O)NCCC(=O)NCCc2ccc(C(C)C)cc2)cc1` gave V1aR counter 3, CRFR2-BP ag 1, OXTR ag 2 and OXTR potentiator -9.
`COC(=O)c1ccc(NC(=O)Nc2ccc([N+](=O)[O-])cc2)cc1` gave V1aR counter 16, CRFR2-BP ag 22, OXTR ag 20*, OXTR potentiator -16, OXTR ag confirm 14 and V1R ag counter 3x 12.
`COC(=O)c1c(NC(=O)COC(=O)c2ccc(C)s2)sc2c1CCCCC2` gave TRPN1 ag 2, V1aR counter 1, CRFR2-BP ag -1, OXTR ag 0, TRPML3 agonist 2 and OXTR potentiator -3.
CC(NC(=O)CN1CCOCC1)c1ccccc1 (configuration not stated) was read as V1aR counter 1, CRFR2-BP ag -1, OXTR ag 21*, OXTR potentiator 1, OXTR ag confirm 0 and V1R ag counter 3x 0.
Screening FC(F)(F)c1cccc(-c2nc3nc(Cl)c(Cl)nc3[nH]2)c1 returned TRPN1 ag 32*, V1aR counter 11, CRFR2-BP ag 81*, OXTR ag 22*, TRPML3 agonist 14*, OXTR potentiator -25, OXTR ag confirm 14 and V1R ag counter 3x 10.
`CCOC(=O)Cn1c(=N)n(CCOc2ccc(OC)cc2)c2ccccc21` gave TRPN1 ag 0, V1aR counter 1, CRFR2-BP ag 1, OXTR ag 39*, TRPML3 agonist 1, OXTR potentiator -21, OXTR ag confirm 0 and V1R ag counter 3x 0.
`COc1cc(C2NC(=S)NC(c3ccccc3)=C2C(C)=O)cc(Cl)c1OCC(=O)O` (configuration not stated) gave TRPN1 ag -1, V1aR counter 0, CRFR2-BP ag 0, OXTR ag 0, TRPML3 agonist 0 and OXTR potentiator 0.
Cc1c(O)c2c3c(cccc3c1O)C(=O)N(c1ccccc1)C2=O was read as TRPN1 ag 11, V1aR counter 13, CRFR2-BP ag 168*, OXTR ag 24*, TRPML3 agonist 7, OXTR potentiator -12, OXTR ag confirm 29* and V1R ag counter 3x 35*.
Screening CN(Cc1ccccc1)C(=O)c1ccc(NC(=O)Cc2cccc(NC(=O)C3CCCN(C(=O)C4CCCCC4)C3)c2)cc1 (configuration not stated) returned V1aR counter 2, CRFR2-BP ag 5, OXTR ag 0 and OXTR potentiator -7.
For O=C(NC12CC3CC(CC(C3)C1)C2)c1ccccc1O the results were TRPN1 ag -1, V1aR counter 2, CRFR2-BP ag -1, OXTR ag 24*, TRPML3 agonist -1, OXTR potentiator -21, OXTR ag confirm -1 and V1R ag counter 3x 2.
Screening O=[N+]([O-])c1cccc(S(=O)(=O)N2CN(c3ccc(Br)cc3)c3nc4ccccc4nc32)c1 returned V1aR counter 0, CRFR2-BP ag 3, OXTR ag 1 and OXTR potentiator -3.
